Measurements as given in paper PMC2848690 (Journal of medicinal chemistry, 2010).

How the values were obtained:
MCF-7 cells [1] = test: MTT proliferation assay, MCF-7; format: cell-based, human; conditions: for Mean IC50 ±SD in MCF-7: MTT assay, 72 hour drug exposure (footnote a), BCA2 +ve, ER +ve, three independent experiments; for IC100 (100% growth inhibitory concentration) in MCF-7: delineated from MTT growth curves
Summary of the method: (§1)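 Exponentially growing cells were kept in RPMI 1640 with 10% heat-inactivated FBS at 37 °C and 5% CO2. They were dosed with test compound from 0.00001 to 10 μM and read by MTT. Each compound was tested in triplicate. Active compounds had three independent experiments, reported as mean ± SD. IC50 and IC100 were read from growth curves.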

MDA-MB-231 cells = test: MTT proliferation assay, MDA-MB-231; format: cell-based; conditions: Homo sapiens, MDA-MB-231, 72 h, read-out: Mean IC50 ±SD in MDA-MB-231
Summary of the method: as §1

T47D cells = test: MTT proliferation assay, T47D; format: cell-based, human; conditions: 72 hour drug exposure (footnote a), BCA2 +ve, ER +ve
Summary of the method: as §1

[2] = system: BCA2+ cells (MCF-7, T47D, MDA-MB-231/ER); test: MTT assay, BCA2-positive breast cancer cell lines as a group; format: cell-based, human; conditions: active if IC50 <10 μM
Summary of the method: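 MCF-7, T47D and MDA-MB-231/ER (a stable ERα-transfected, G418-selected clone of MDA-MB-231 kept in 1mg/mL G418) were grown in RPMI 1640 with 10% heat-inactivated FBS at 37 °C and 5% CO2. Exponentially growing cells were exposed to test compound at 0.00001–10 μM for 72 h, and growth was read by MTT. IC50 values came from growth curves, with triplicate wells and three independent experiments (mean ± SD).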

[3] = system: BCA2 low/− cells (MDA-MB-231 or MCF10A); test: MTT assay, BCA2 low/negative cells as a group; format: cell-based, human; conditions: active if IC50 <10 μM
Summary of the method: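 MDA-MB-231 (BCA2 low/−, ER −) was grown in RPMI 1640 with 10% heat-inactivated FBS, and normal MCF10A mammary epithelial cells in MEGM, both at 37 °C and 5% CO2. Exponentially growing cells received test compound at 0.00001–10 μM for 72 h, followed by MTT read-out. IC50 values came from growth curves, with triplicate wells and three independent experiments (mean ± SD).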

[4] = biological target: recombinant wild type human BCA2 (Homo sapiens, UniProt Q9Y4L5); test: Recombinant BCA2 autoubiquitination assay; format: biochemical; conditions: 50 μM compound, 30 min preincubation
Chain of recombinant wild type human BCA2 (Q9Y4L5 whole entry): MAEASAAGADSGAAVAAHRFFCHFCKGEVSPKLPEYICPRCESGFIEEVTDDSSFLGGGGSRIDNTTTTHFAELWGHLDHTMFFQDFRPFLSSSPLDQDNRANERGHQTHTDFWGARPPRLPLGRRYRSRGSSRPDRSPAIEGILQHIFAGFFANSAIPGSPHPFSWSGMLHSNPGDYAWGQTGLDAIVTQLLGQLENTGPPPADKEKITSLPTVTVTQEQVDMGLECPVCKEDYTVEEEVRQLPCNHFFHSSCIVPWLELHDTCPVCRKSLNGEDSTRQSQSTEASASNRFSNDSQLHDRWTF
Summary of the method: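 Test compound stocks (10 mM in DMSO) were diluted in reaction buffer and preincubated with 10 ng recombinant His-BCA2 (final 5 or 50 μM) for 30 min at room temperature. ATP (20 mM stock), ubiquitin (1 μg), rabbit E1 (20 ng) and human UbcH5b (20 ng) were added in Tris-HCl pH 8.0/DTT/MgCl2 buffer. Reactions ran 1 h at 30 °C, then SDS-PAGE and anti-ubiquitin immunoblot.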

ALDH1 = biological target: T1, ALDH1 (Homo sapiens, UniProt P00352); test: ALDH1 inhibition in K562 cells; format: cell-based; conditions: for ALDH-inhibitory activity (in words): K562 cells, 15 μM
T1 sequence (P00352 2-501 limits assumed): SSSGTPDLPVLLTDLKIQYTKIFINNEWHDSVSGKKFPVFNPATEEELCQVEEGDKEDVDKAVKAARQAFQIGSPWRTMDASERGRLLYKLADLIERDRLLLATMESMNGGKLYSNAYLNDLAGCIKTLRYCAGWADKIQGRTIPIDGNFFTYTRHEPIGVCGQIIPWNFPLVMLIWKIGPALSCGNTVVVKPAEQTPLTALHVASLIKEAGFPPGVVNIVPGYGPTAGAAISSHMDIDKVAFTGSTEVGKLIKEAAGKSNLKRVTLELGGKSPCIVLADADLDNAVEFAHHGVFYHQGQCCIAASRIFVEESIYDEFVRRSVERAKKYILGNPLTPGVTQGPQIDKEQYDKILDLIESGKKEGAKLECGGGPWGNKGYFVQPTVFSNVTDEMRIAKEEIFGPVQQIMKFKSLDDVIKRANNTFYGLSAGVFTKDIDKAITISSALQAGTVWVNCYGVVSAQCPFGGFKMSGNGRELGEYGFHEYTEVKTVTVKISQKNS

MCF-7 cells [5] = test: Zinc chloride rescue of growth inhibition, MTT assay in MCF-7; format: cell-based, human; conditions: for Growth inhibitory activity in presence of zinc chloride: compound at its IC50, ZnCl2 600 nM to 75 μM, 5 days, MCF-7
[6] = cited from earlier work
BCA2 = BCA2 (Homo sapiens, UniProt Q9Y4L5); test: Endogenous BCA2 protein stability in MCF-7 cells; format: cell-based; conditions: 16 hrs exposure at IC100 concentration, compound alone
Chain of BCA2 (Q9Y4L5 whole entry): as the sequence (Q9Y4L5 whole entry) above
Summary of the method: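 MCF-7 cells (1×10^6) were seeded and grown overnight, then exposed for 16 h to test compound alone, or with cycloheximide (100 μM) and/or a proteasome inhibitor (10 μM). DMSO vehicle controls ran for 16 h. Whole-cell lysates were immunoblotted with in-house anti-BCA2 antibodies, using beta-actin as the loading control.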

Row | IC50 (MDA-MB-231 cells) [µM] | Inhibition of autoubiquitination of recombinant BCA2 [4] | ALDH-inhibitory activity (in words) (ALDH1) | ALDH+ K562 cells (%) (ALDH1; compound 15 μM, 45 min at 37 °C) | SMILES | Mean IC50 ±SD in MCF-7 (MCF-7 cells [1]) | Mean IC50 ±SD in T47D (T47D cells) | Activity in BCA2+ cells [2] | Activity in BCA2 low/− cells [3] | Effect on the growth of MCF-7 cells (MCF-7 cells [5]; zinc chloride alone) | Growth inhibitory activity in presence of zinc chloride (MCF-7 cells [5]) | Oral bioavailability [6] [%] | IC100 (100% growth inhibitory concentration) in MCF-7 (MCF-7 cells [1]) [µM] | BCA2 protein levels in MCF-7 cells (BCA2)
1 | > 10 | abolish the autoubiquitination activity | lack ALDH-inhibitory activity | 36.9 ± 3.15 | CCN(CC)C(=S)SSCCO [Compound 5f, 2-Hydroxyethyl diethylcarbamo(dithioperoxo)thioate] | submicromolar | submicromolar | active | inactive |  |  |  |  | 
2 |  |  |  |  | [Cl-].[Cl-].[Zn+2] [Zinc chloride, zinc (II) chloride] |  |  |  |  | no effect |  |  |  | 
3 |  | abolish the autoubiquitination activity |  |  | CCN(CC)C(=S)SSC(=S)N(CC)CC [Compound 1, bis(diethylaminothiocarbonyl)-disulfide, reference compound] |  |  |  |  |  | completely abolished | > 80 |  | 
4 |  |  |  |  | C1CN(SSN2CCOCC2)CCO1 [Compound 4, 4,4′-dithiodimorpholine] |  |  | inactive | inactive |  |  |  |  | 
5 |  | abolish the autoubiquitination activity | lack ALDH-inhibitory activity |  | CCCCCCSSC(=S)N(CC)CC [Compound 5d, Hexyl diethylcarbamo(dithioperoxo)thioate] | submicromolar | submicromolar | active | inactive |  | completely abolished |  | 1 | marked reduction

Row | SMILES | IC50 (MDA-MB-231 cells) [µM] | Inhibition of autoubiquitination of recombinant BCA2 [4] | ALDH-inhibitory activity (in words) (ALDH1) | ALDH+ K562 cells (%) (ALDH1; compound 15 μM, 45 min at 37 °C) | Mean IC50 ±SD in MCF-7 (MCF-7 cells [1]) | Mean IC50 ±SD in T47D (T47D cells) | Activity in BCA2+ cells [2] | Activity in BCA2 low/− cells [3] | Effect on the growth of MCF-7 cells (MCF-7 cells [5]; zinc chloride alone) | Growth inhibitory activity in presence of zinc chloride (MCF-7 cells [5]) | Oral bioavailability [6] [%] | IC100 (100% growth inhibitory concentration) in MCF-7 (MCF-7 cells [1]) [µM] | BCA2 protein levels in MCF-7 cells (BCA2)
6 | S=C(SSC(=S)N1CCCC1)N1CCCC1 [Compound 3c, Bis(pyrrolidinylthiocarbonyl)disulfide] |  | abolish the autoubiquitination activity |  |  | submicromolar | submicromolar |  |  |  |  |  |  | 
7 | S=C(SSC(=S)N1CCCCC1)N1CCCCC1 [Compound 3a, Bis(piperidinylthiocarbonyl)disulfide] |  | abolish the autoubiquitination activity |  |  | submicromolar | submicromolar |  |  |  | completely abolished |  | 0.25 | marked reduction
